Assay outcomes as filed in PubChem.
This is a sample that favours compounds with a hit; in the whole collection about 2.4% have one here.
AP complement – orthogonal test for alternative complement pathway inhibitors | inhibition, % at 5 µM | 0.08% of 62,000 active | Human serum alternative complement pathway, LPS-coated ELISA, C3 deposition; tested in compound mixtures;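 active means inhibition above 30% in each of the two pooled mixtures holding the compound, so the lower value exceeds 30%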
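Test system – human serum alternative complement pathway, C3 deposition on LPS-coated wells · Buffer or medium – diluted human serum in Mg2+-EGTA GVB++ · Compound dosing – 5 µM each compound, pools of ten, 50 µM per pool · Schedule – 1 h serum-compound exposure at 37 °C · Measured by – Anti-C3 ELISA, OD 450 nm · Read-out basis – percent inhibition of C3 deposition onto LPS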
MMP13 inh – MMP13 (human) collagenase inhibition; inhibition, % at 4 µM; 0.07% of 65,000 active; MMP-13 fTHP FRET cleavage, Mca fluorescence; AID 570;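 active means inhibition above the mean of compound-free control plate wells plus 3 SD, cut at about 14% in these data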
HePTP inhibitor – inhibitors of human HePTP phosphatase; P35236; recombinant HePTP phosphatase activity, OD absorbance; inhibition, % at 20 µM; 0.64% of 110,000 active; in the data active means inhibition above about 50%
SF1 activator – activators of human nuclear receptor SF-1 | 1.9% of 65,000 active | Q13285 | activation, % at 10 µM | CHO-K1 Gal4-SF-1 LBD luciferase reporter; % increase over DMSO SF-1-specific signal | AID 522;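 active means activation above the mean activation of all tested compounds plus 3 SD, cut at about 50% in these data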
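System: CHO-K1 cells with Gal4–hSF-1 LBD chimera plus Gal4-driven luciferase; quantity: 4,000 CHO-K1 cells per well; compound: one dose, 10 µM compound, 1% DMSO; times: 20 h compound treatment, 37 °C; measured by: SteadyLite luciferase luminescence; read-out: percent activation versus DMSO; benchmarks: DMSO and mock-transfected background; replicates: one test per compound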
E coli RNAP – blocks E. coli RNA polymerase transcription. P0A8V2. fluorescence transcription assay. inhibition, %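 (tested at 10 µM)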. 0.2% of 62,000 active. AID 559; in the data active means inhibition above about 20%
RORA act – activates the human nuclear receptor RORA. activation, % at 10 µM. AID 560. 1.5% of 65,000 active. CHO-K1 Gal4-RORA LBD luciferase reporter, luminescence; percent increase over mock-subtracted basal signal. P35398;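 active means activation above the mean of all tested compounds plus 3 SD, cut at about 49% in these data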
Each line names hits and unclear results; the compound was inactive in the other large screens.

CCOC(=O)c1csc(NC(=O)c2ccccc2)n1	SF1 activator 63, RORA act 79
O=C(Nc1ccc(Oc2ccccc2)cc1)C1CCCO1 (configuration not stated)	SF1 activator 58
Cc1nc2cc(NC(=O)NCCC3=CCCCC3)ccc2o1	RORA act 73
COc1ccc2ccccc2c1-c1nnc2ccc(C(F)(F)F)cn12	none (no result: AP complement, MMP13 inh, SF1 activator, E coli RNAP, RORA act)
C=CCN(CC=C)C(=O)c1ccccc1	none (no result: AP complement, MMP13 inh, SF1 activator, E coli RNAP, RORA act)
COC(=O)c1ccc(NC(=O)C2CCCO2)cc1 (configuration not stated)	none
COC1=CC(CC(=O)c2ccc(OC)c(OC)c2)C(C(=O)c2ccccc2Cl)C=C1OC (configuration not stated)	none (no result: AP complement, MMP13 inh, SF1 activator, E coli RNAP, RORA act)
COCCCNc1oc(-c2ccccc2F)nc1C#N	SF1 activator 57
c1ccc(CCNc2ncnc3c2cnn3-c2ccccc2)cc1	RORA act 56 (no result: AP complement, HePTP inhibitor, E coli RNAP)
COC(=O)c1ccc(Cl)c(NC(C)=O)c1	none
O=C1OC(c2sc3ccccc3c2Cl)=N/C1=C/c1ccccc1	none (no result: AP complement, MMP13 inh, SF1 activator, E coli RNAP, RORA act)
CN(Cn1nc(-c2ccccc2)oc1=S)c1ccccc1	none (no result: AP complement, MMP13 inh, SF1 activator, E coli RNAP, RORA act)
CC1CCc2c(sc(NC(=O)c3ccc(Br)cc3)c2C#N)C1 (configuration not stated)	none (no result: AP complement, MMP13 inh, SF1 activator, E coli RNAP, RORA act)
COc1ccc(/C(O)=C2/C(=O)C(=O)N(CCCCCC(=O)O)C2c2ccc(OC)c(OC)c2)cc1 (configuration not stated)	none (no result: AP complement, MMP13 inh, SF1 activator, E coli RNAP, RORA act)
Cc1ccc(C(=O)CSc2nnc(-c3cccs3)n2C)o1	none
FC(F)(F)c1ccc2nnc(-c3cc(Br)ccc3OCc3ccccc3)n2c1	HePTP inhibitor 55 (no result: AP complement, MMP13 inh, SF1 activator, E coli RNAP, RORA act)
Cc1cccc(-n2ncc3c(N(C)C4CCCCC4)ncnc32)c1	none
CN=Cc1cc(-c2ccccc2)sc1O	SF1 activator 56
c1ccc(CNc2ncnc3c2cnn3-c2ccccc2)cc1	SF1 activator 77, RORA act 91
COC(=O)c1ccc(C(=O)OC)c(NC(=O)c2cc(Cl)ccc2Cl)c1	HePTP inhibitor 102 (no result: AP complement, MMP13 inh, SF1 activator, E coli RNAP, RORA act)
CCOCC(=O)Nc1ccc2c(c1)OCCO2	none
Cn1c(SCc2nc3ccccc3s2)nnc1-c1cccs1	none
Cc1ccc(OCC(=O)O/N=C(\N)c2ccccn2)c(Br)c1	none (no result: AP complement, MMP13 inh, SF1 activator, E coli RNAP, RORA act)
CC1(C(=O)NCc2cccnc2)CCC(=O)N1CCc1ccccc1 (configuration not stated)	none
O=C(C(c1ccccc1)c1ccccc1)N1CCC(Cc2ccccc2)CC1	none (no result: AP complement, MMP13 inh, SF1 activator, E coli RNAP, RORA act)
Cc1cccc(-n2ncc3c(NCc4ccccc4)ncnc32)c1	SF1 activator 82, RORA act 78
O=C(O)c1ccccc1N=Nc1cc(-c2ccccc2)oc1O	HePTP inhibitor 101 (no result: AP complement, MMP13 inh, SF1 activator, E coli RNAP, RORA act)
FC(F)(F)c1cccc(-c2nnc3ccc(C(F)(F)F)cn23)c1	none
Cc1cccc(-n2ncc3c(NCc4ccco4)ncnc32)c1	SF1 activator 93, RORA act 72 (no result: AP complement)
Cc1ccc(S(=O)(=O)Oc2ccccc2C(=S)N2CCOCC2)cc1	none (no result: AP complement, MMP13 inh, SF1 activator, E coli RNAP, RORA act)
CN1CCN(/C=N/c2sc3c(c2C#N)CCCCC3)CC1	SF1 activator 54
O=c1c2ccccc2c(=O)c2c1c(O)cc1sc3ccccc3[nH]c12	none (no result: AP complement, MMP13 inh, SF1 activator, E coli RNAP, RORA act)
O=C(c1cccc(C(=O)N2CCCc3ccccc32)c1)N1CCCc2ccccc21	none (no result: AP complement, MMP13 inh, SF1 activator, E coli RNAP, RORA act)
O=c1c2[nH]c3ccccc3c2ncn1C1CCCCC1	RORA act 61
O=C(Cn1cnc2ccccc2c1=O)Nc1ccc2c(c1)OCCO2	SF1 activator 59
COC(=O)c1c(-c2ccncc2)csc1NC(=O)c1ccoc1C	SF1 activator 64
O=c1oc2ccccc2n1CCCCCn1c(=O)oc2ccccc21	none (no result: E coli RNAP)
COc1ccc(-c2ccc(-c3nnn(CC(C)=O)n3)cc2)cc1	SF1 activator 90
Cc1c(C(=O)OCC2CCCO2)[nH]c2c1C(=O)CC(c1ccco1)C2 (configuration not stated)	RORA act 56
CN1CCCC1=NC(=S)CN1CCCC1=S	HePTP inhibitor 97 (no result: AP complement, MMP13 inh, SF1 activator, E coli RNAP, RORA act)
COc1cc(NC(=O)c2cc3nc(-c4ccco4)cc(C(F)(F)F)n3n2)cc([N+](=O)[O-])c1	none (no result: AP complement, MMP13 inh, SF1 activator, E coli RNAP, RORA act)
c1ccc(-n2ncc3c(NCCN4CCCCC4)ncnc32)cc1	SF1 activator 69
